Data on five molecules can be found in PMC7564327 (Acta Pharmaceutica Sinica. B, 2020).

Structures can show the parent of a compound that is named as a salt.

In one data set the target is T1, hOAT3 (Homo sapiens, UniProt Q8TCC7).
T1 sequence (Q8TCC7 1-542): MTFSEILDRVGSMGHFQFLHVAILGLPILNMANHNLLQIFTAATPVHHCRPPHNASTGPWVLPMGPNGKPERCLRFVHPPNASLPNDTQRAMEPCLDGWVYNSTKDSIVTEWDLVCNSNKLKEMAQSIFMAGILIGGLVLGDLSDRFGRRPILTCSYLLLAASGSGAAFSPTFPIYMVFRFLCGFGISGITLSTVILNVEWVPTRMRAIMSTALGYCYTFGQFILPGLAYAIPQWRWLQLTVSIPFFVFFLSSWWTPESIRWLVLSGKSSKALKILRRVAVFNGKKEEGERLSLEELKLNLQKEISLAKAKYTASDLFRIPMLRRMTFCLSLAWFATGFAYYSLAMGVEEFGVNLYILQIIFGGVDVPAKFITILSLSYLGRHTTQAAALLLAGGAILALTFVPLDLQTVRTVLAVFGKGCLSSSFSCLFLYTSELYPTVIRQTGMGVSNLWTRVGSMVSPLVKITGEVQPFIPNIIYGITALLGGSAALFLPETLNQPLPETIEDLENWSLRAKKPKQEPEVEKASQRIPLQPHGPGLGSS
The data set can be described thus: Cellular uptake and kinetics in S2-hOAT3 vs Mock cells. In kind it is in vitro ADME.

The next data set concerns the target T2, hOATP1B1 (Homo sapiens, UniProt Q9Y6L6).
T2 sequence (Q9Y6L6 1-691): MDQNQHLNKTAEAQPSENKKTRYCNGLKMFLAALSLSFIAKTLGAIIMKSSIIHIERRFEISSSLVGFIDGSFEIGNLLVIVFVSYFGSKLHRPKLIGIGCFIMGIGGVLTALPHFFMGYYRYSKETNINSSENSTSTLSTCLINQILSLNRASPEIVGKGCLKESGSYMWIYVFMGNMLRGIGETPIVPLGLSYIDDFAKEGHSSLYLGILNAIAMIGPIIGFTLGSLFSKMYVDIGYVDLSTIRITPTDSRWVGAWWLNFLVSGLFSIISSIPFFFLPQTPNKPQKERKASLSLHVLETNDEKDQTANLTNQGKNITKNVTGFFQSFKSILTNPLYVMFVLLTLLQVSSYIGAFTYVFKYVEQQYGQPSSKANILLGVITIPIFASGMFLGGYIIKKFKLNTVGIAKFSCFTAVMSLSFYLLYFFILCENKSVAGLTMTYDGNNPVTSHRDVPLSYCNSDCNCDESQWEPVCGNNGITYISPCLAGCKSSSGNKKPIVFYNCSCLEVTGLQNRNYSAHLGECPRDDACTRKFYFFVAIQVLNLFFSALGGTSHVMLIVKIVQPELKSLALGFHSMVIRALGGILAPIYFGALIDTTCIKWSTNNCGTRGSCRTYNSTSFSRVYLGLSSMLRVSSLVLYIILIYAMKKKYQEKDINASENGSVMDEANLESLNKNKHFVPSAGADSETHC
Briefly: Cellular uptake and kinetics in HEK293-hOATP1B1 vs Mock cells. It is filed as in vitro ADME.

Another data set has as its target T3, hOATP1B3 (Homo sapiens, UniProt Q9NPD5).
T3 sequence (Q9NPD5 1-702): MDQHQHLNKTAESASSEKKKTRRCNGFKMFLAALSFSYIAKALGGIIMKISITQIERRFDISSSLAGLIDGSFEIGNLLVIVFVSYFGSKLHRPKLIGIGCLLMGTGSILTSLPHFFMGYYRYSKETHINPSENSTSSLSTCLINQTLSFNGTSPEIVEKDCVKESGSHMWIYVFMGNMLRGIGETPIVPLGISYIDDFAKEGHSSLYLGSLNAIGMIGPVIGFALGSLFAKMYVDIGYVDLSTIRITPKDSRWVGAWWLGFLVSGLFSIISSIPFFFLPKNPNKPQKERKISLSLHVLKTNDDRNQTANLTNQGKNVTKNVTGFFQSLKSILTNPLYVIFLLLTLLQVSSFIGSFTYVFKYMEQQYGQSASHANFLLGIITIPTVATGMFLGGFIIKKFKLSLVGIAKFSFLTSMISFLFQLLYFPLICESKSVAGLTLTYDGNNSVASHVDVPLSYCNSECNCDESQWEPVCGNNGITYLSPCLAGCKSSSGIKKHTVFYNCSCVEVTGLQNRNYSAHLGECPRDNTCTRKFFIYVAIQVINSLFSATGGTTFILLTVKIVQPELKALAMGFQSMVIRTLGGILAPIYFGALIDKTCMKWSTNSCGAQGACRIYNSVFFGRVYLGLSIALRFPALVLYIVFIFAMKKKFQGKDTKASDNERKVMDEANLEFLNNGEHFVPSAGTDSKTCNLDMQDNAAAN
The data set can be described thus: Cellular uptake and kinetics in HEK293-hOATP1B3 vs Mock cells. It is filed as in vitro ADME. The procedure, abridged: (§1)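 Transfected cells and matching Mock cells were seeded at 2 × 10⁵ cells/mL and grown 2 days. After a DPBS (pH 7.4) wash and 10 min preincubation at 37 °C, cells took up 100 μmol/L test compound for 2–5 min at 37 °C. Uptake was stopped with three ice-cold DPBS washes, followed by methanol extraction and HPLC–MS. Values were normalised to BCA protein and compared with Mock.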

Another data set has as its target T4, hOATP2B1 (Homo sapiens, UniProt O94956).
T4 sequence (O94956 1-709): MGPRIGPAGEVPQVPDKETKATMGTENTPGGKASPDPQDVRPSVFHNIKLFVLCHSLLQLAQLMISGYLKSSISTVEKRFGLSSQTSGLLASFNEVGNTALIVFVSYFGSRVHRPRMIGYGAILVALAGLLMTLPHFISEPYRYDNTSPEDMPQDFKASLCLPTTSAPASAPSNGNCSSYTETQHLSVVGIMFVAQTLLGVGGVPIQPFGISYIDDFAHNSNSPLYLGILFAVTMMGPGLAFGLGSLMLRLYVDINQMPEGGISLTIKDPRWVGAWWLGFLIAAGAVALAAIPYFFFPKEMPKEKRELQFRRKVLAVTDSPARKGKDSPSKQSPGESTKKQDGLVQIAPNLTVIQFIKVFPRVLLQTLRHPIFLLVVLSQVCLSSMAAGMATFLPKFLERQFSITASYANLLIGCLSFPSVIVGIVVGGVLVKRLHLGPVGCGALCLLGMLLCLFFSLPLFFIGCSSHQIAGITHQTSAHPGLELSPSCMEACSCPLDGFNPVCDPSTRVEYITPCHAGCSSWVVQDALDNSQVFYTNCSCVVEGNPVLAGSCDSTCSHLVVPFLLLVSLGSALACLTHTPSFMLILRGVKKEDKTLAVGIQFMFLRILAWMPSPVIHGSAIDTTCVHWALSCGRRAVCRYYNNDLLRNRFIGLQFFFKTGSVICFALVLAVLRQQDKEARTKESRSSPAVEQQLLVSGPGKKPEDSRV
The data set can be described thus: Cellular uptake in HEK293-hOATP2B1 vs Mock cells. It is filed as in vitro ADME.

Another data set concerns mice liver slices. The data set can be described thus: In vitro uptake of TDE in mice liver slices. It is filed as in vitro ADME, Kunming mice. The settings on record: TDE 10 μmol/L. In outline: (§2)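 Kunming mice (20–25 g, fasted 12 h) were anaesthetised with urethane, and kidney or liver was decapsulated into ice-cold oxygenated buffer at pH 7.5. Slices of about 30 mg were preincubated 5 min under carbogen at 4 or 37 °C. They were then incubated with 10 μmol/L test compound for 5, 10 or 30 min, with or without reference OAT1/OAT3 or OATP inhibitors or co-ingredients. Slices were then washed, blotted, weighed and homogenised, then extracted with methanol and an internal standard for HPLC–MS.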

Another data set deals with T5, hOAT1 (Homo sapiens, UniProt Q4U2R8).
T5 sequence (Q4U2R8 1-563): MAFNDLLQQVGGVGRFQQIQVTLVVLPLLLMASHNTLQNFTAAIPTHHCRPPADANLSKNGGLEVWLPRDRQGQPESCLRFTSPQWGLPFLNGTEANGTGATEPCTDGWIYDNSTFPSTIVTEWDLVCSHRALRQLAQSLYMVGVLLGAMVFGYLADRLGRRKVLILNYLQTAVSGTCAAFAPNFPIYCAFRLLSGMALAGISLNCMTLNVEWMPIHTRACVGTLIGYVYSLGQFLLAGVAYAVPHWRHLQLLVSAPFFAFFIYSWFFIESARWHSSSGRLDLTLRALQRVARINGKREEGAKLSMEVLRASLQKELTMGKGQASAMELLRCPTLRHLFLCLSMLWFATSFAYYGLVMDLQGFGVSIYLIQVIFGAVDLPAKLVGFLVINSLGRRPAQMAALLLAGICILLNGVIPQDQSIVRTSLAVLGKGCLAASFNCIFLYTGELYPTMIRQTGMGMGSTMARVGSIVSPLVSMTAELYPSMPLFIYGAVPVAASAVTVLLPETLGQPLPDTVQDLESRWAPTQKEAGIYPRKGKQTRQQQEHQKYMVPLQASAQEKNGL
The data set can be described thus: Cellular uptake in MDCK-hOAT1 vs Mock cells. It is filed as in vitro ADME. The settings on record: 100 μmol/L, substrate if >2-fold of wild type. In outline: as §1

The subject of the next data set is mice kidney slices. Briefly: In vitro uptake of TDE in mice kidney slices. It is filed as in vitro ADME, Kunming mice. Conditions: TDE 10 μmol/L. In outline:
as §2

Substrate in data set [1]: COc1cc2c(cc1OC)[C@@H]1Cc3ccc(OC)c(OC)c3CN1CC2
The data set can be described thus: Cellular uptake and kinetics in S2-hOAT3 vs Mock cells. It is filed as in vitro ADME, human. The settings on record: other: hOAT3, TDE 0.03-10 μmol/L, 2 min, 37 °C, Eadie-Hofstee, pH 7.4.

The mark [2] stands for this setting: 100 μmol/L, substrate if >2-fold of wild type.

Regarding `CC12CCC3c4ccc(OS(=O)(=O)O)cc4CCC3C1CCC2=O` (stereo not drawn) [3H-ES, 3H-estrone sulfate, reference compound], the “accumulation of model substrate, fold higher than in Mock cells” value at hOAT3 (50 nmol/L 3H-ES, 2 min, S2-hOAT3 vs Mock) was 5.6 fold; at hOATP1B1 (50 nmol/L 3H-ES, 2 min, HEK293-hOATP1B1 vs Mock) it was 10.3 fold; on hOATP1B3 (50 nmol/L 3H-ES, 2 min, HEK293-hOATP1B3 vs Mock) it was 4.7 fold; at hOATP2B1 (50 nmol/L 3H-ES, 2 min, HEK293-hOATP2B1 vs Mock), 4.2 fold. For the same molecule, the “Uptake rate, Control” value is listed as 0.62 ± 0.015∗∗ pmol/mg protein/min at hOAT3 (S2-hOAT3, 50 nmol/L 3H-ES, 2 min); 1.13 ± 0.11∗∗ pmol/mg protein/min at hOATP1B1 (HEK293-hOATP1B1, 50 nmol/L 3H-ES, 2 min); 0.52 ± 0.017∗∗ pmol/mg protein/min on hOATP1B3 (HEK293-hOATP1B3, 50 nmol/L 3H-ES, 2 min); 0.46 ± 0.011∗∗ pmol/mg protein/min on hOATP2B1 (HEK293-hOATP2B1, 50 nmol/L 3H-ES, 2 min). Moreover, the “Uptake rate, Control + inhibitor” value is listed as 0.29 ± 0.17 pmol/mg protein/min on hOAT3 (S2-hOAT3, 50 nmol/L 3H-ES, 2 min, inhibitor not named); 0.35 ± 0.14 pmol/mg protein/min at hOATP1B1 (HEK293-hOATP1B1, 50 nmol/L 3H-ES, 2 min, inhibitor not named); 0.24 ± 0.13 pmol/mg protein/min at hOATP1B3 (HEK293-hOATP1B3, 50 nmol/L 3H-ES, 2 min, inhibitor not named); 0.19 ± 0.034 pmol/mg protein/min at hOATP2B1 (HEK293-hOATP2B1, 50 nmol/L 3H-ES, 2 min, inhibitor not named).
For the molecule `CO[C@H]1/C=C/O[C@@]2(C)Oc3c(C)c(O)c4c(O)c(c(/C=N/N5CCN(C)CC5)c(O)c4c3C2=O)NC(=O)/C(C)=C\C=C\[C@H](C)[C@H](O)[C@@H](C)[C@@H](O)[C@@H](C)[C@H](OC(C)=O)[C@@H]1C` [Rifampicin, rifampicin, reference compound], the “effect on the uptake of TDE in liver slices” value in the data set on mice liver slices (mice liver slices) was “could inhibit”.
By Km is commonly meant the concentration of substrate that gives half-maximal velocity. Consider `COc1cc2c(cc1OC)[C@@H]1Cc3ccc(OC)c(OC)c3CN1CC2` [TDE, tetrahydropalmatine], for which the “accumulation in MDCK-hOAT1, fold higher than in MDCK-Mock” value at hOAT1 is “about 1.25 fold”. Besides, the “accumulation in S2-hOAT3, fold higher than wild type (S2-Mock)” value at hOAT3 (setting [2]) was “about 2.25 fold”. For the same molecule, the “accumulation in hOATP1B1-overexpressed cell lines compared to wild type” value at hOATP1B1 (100 μmol/L) is “could largely accumulate”. Moreover, the “accumulation in HEK293-hOATP1B3 vs HEK293 wild type” value at hOATP1B3 (setting [2]) stood at 3.31 fold. The Vmax at hOATP1B3 (hOATP1B3, TDE 0.03-10 μmol/L, 2 min, 37 °C, Eadie-Hofstee) is 512.09 pmol/mg protein/min. Also, the Km at 2 min at hOATP1B3 (human, pH 7.4) was 6.72 µM. Further, the “accumulation in HEK293-hOATP2B1 vs HEK293 wild type” value at hOATP2B1 (setting [2]) is “less than 2 fold”. Further, in the data set on mice liver slices (liver slices, 30 min), the “accumulation of TDE at 37 °C, fold greater than at 4 °C” value is given as “approximately 2.3 fold”.
On to `CCCN(CCC)S(=O)(=O)c1ccc(C(=O)O)cc1` [probenecid, reference compound], for which the “effect on the uptake of TDE in kidney slices” value with mice kidney slices is listed as “could inhibit”.

B1: hOAT3 (Homo sapiens) (protein)
chain: MTFSEILDRVGSMGHFQFLHVAILGLPILNMANHNLLQIFTAATPVHHCRPPHNASTGPWVLPMGPNGKPERCLRFVHPPNASLPNDTQRAMEPCLDGWVYNSTKDSIVTEWDLVCNSNKLKEMAQSIFMAGILIGGLVLGDLSDRFGRRPILTCSYLLLAASGSGAAFSPTFPIYMVFRFLCGFGISGITLSTVILNVEWVPTRMRAIMSTALGYCYTFGQFILPGLAYAIPQWRWLQLTVSIPFFVFFLSSWWTPESIRWLVLSGKSSKALKILRRVAVFNGKKEEGERLSLEELKLNLQKEISLAKAKYTASDLFRIPMLRRMTFCLSLAWFATGFAYYSLAMGVEEFGVNLYILQIIFGGVDVPAKFITILSLSYLGRHTTQAAALLLAGGAILALTFVPLDLQTVRTVLAVFGKGCLSSSFSCLFLYTSELYPTVIRQTGMGVSNLWTRVGSMVSPLVKITGEVQPFIPNIIYGITALLGGSAALFLPETLNQPLPETIEDLENWSLRAKKPKQEPEVEKASQRIPLQPHGPGLGSS
As to B1, in data set [1], the Km came to 1.44 µM and the Vmax was determined as 188.45 pmol/mg protein/min.
